In article PMC7217742 (Addiction biology, 2019):

Legend:
male Sprague-Dawley rats [1] = assay: Locomotor activity; type: in vivo, rat; details: i.v., lowest dose with increase, during microdialysis
How it was run: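 Ambulation and stereotypy were counted by photobeam breaks in the same rats during nucleus accumbens microdialysis. The rats received two sequential i.v. injections 60 min apart, the second threefold higher (0.1/0.3 or 1.0/3.0 mg/kg), or saline (1 ml/kg), and were monitored through the 120-min post-injection period.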

male Sprague-Dawley rats [2] = assay: Telemetric assessment of blood pressure; type: in vivo, rat; details: s.c.; for ED50 blood pressure: mean over 3-h session, halfway point 109.5 mm Hg, 95% CI given in text
[3] = system: extracellular dopamine in the nucleus accumbens; assay: In vivo microdialysis, dopamine; set-up: species or system rat; details: for dose producing a significant increase in extracellular dopamine: i.v., nucleus accumbens microdialysis, vs saline
How it was run: (§1)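 Male Sprague-Dawley rats (300–400 g) were anesthetized with ketamine/xylazine (75/5 mg/kg i.p.) and fitted with a jugular catheter and a guide cannula aimed at the nucleus accumbens. After three stable baseline samples, they received two i.v. doses 60 min apart, the second threefold higher (0.1 then 0.3, or 1.0 then 3.0 mg/kg); controls received saline (1 ml/kg). Dialysate was collected every 20 min for 120 min. Probe placement was verified histologically. Data were expressed as % baseline and analysed by two-way ANOVA with Bonferroni tests.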

NET [4] = biological target: NET (Rattus norvegicus, UniProt Q63380); assay: Inhibition of [3H]norepinephrine uptake in rat brain synaptosomes; type: biochemical
DAT [5] = biological target: DAT (Rattus norvegicus, UniProt P23977); assay: Inhibition of [3H]dopamine uptake in rat brain synaptosomes; type: biochemical
male Sprague-Dawley rats [6] = assay: Intravenous self-administration; type: in vivo, rat; details: for acquisition of self-administration (rats showing clear evidence): FR1, 10 days, 2-h sessions; for i.v. dose supporting peak responding: dose-effect testing after training on the same enantiomer, discussion; for dose of peak (highest) responding in dose-effect testing: i.v., after acquisition, results section; for active nose-poke responding over 10 days of extinction: saline substituted for drug
How it was run: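 Rats on a reverse light cycle were catheterized in the jugular vein under ketamine/xylazine (80/9.6 mg/kg i.p.) and recovered for at least 7 days. Active nose-pokes (side counterbalanced) were reinforced on FR1 with an i.v. infusion, each followed by a 20-s timeout, in 2-h sessions. Acquisition ran at least 10 days at 0.03 or 0.3 mg/kg/inj. Three further doses were then given in non-systematic order, 3 days each, averaging days 2–3. Saline substitution for 10 days followed. Analysis used a linear mixed-effects model.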

male Sprague-Dawley rats [7] = assay: Telemetric assessment of body temperature; type: in vivo, rat; details: s.c., telemetry, data not shown
How it was run: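 In telemetry-implanted rats adapted to the chambers and to s.c. injection, body temperature was sampled for 10 s each minute for 3 h and averaged across the session. Doses were 0.3–3.0 mg/kg or 3.0–30 mg/kg s.c., in non-systematic order, at most twice weekly. One-way ANOVA with Dunnett's test compared each dose with control.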

[8] = system: extracellular 5-HT in the nucleus accumbens; assay: In vivo microdialysis, 5-HT; set-up: species or system rat; details: i.v.
How it was run: as §1

[9] = system: mice trained to discriminate cocaine from saline; details: cited from earlier work
NET [10] = details: range given for DAT and NET together; cited from earlier work
rats = details: progressive ratio schedule, rats trained with racemic MDPV; cited from earlier work
DAT [11] = details: range given for DAT and NET together; cited from earlier work
[12] = uptake inhibition, rat brain synaptosomes

Sequence of DAT (Rattus norvegicus, UniProt P23977) (P23977 whole entry): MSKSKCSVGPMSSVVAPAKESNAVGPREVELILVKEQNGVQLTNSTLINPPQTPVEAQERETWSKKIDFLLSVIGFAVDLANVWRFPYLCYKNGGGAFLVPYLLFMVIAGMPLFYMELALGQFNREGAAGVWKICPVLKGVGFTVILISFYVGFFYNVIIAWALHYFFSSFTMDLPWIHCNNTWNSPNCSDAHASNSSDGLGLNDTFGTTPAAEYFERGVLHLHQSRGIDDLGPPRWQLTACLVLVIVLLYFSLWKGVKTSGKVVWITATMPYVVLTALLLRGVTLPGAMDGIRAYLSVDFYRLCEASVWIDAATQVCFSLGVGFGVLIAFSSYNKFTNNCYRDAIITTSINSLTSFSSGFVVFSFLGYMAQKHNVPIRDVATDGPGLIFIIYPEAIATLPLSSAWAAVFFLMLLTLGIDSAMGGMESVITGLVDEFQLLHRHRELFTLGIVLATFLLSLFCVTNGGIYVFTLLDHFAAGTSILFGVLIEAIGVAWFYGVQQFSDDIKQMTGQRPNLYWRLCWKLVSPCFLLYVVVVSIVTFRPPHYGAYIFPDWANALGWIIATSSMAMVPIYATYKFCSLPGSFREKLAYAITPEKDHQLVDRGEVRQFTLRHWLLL
Sequence of NET (Rattus norvegicus, UniProt Q63380) (Q63380 1-617): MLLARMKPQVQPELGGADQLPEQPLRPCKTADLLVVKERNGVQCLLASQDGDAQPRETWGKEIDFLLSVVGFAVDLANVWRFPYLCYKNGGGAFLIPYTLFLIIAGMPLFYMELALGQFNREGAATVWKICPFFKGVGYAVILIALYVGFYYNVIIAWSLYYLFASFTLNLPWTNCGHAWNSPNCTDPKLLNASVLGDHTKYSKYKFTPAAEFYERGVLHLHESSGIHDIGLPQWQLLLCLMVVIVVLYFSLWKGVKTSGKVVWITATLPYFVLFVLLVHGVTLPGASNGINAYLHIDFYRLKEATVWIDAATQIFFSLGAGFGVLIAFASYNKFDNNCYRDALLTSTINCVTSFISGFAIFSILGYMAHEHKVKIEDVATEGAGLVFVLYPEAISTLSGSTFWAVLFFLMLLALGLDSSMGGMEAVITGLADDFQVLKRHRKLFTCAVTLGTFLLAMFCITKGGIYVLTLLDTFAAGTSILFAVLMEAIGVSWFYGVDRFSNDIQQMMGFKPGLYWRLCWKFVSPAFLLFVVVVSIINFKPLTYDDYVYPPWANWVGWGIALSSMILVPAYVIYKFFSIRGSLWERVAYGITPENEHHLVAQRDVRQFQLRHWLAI

Compound	dose increasing overall activity and stereotypy (male Sprague-Dawley rats [1])	ED50 blood pressure (male Sprague-Dawley rats [2])	dose producing a significant increase in extracellular dopamine [3]	acquisition of self-administration (rats showing clear evidence) (male Sprague-Dawley rats [6]; 0.03 mg/kg/injection i.v.)	i.v. dose supporting peak responding (male Sprague-Dawley rats [6])	dose of peak (highest) responding in dose-effect testing (male Sprague-Dawley rats [6])	active nose-poke responding over 10 days of extinction (male Sprague-Dawley rats [6])	dose with significant increase in body temperature (male Sprague-Dawley rats [7])	other results
CCC[C@H](C(=O)c1ccccc1)N1CCCC1 [R-α-PVP]	3 mg/kg	5.85 mg/kg	3 mg/kg	did not show evidence of acquisition	0.3 mg/kg/inj	0.3 mg/kg/injection	did not decrease significantly over days of extinction	10 mg/kg	fold difference in potency between enantiomers from calculated ED50 values (male Sprague-Dawley rats [2]; blood pressure and heart rate, R- vs S-α-PVP): 20 – 40 fold; times less potent than racemic α-PVP on blood pressure (male Sprague-Dawley rats [2]; from significant doses): approximately 10 times; size of dopamine increase relative to 0.3 mg/kg S-α-PVP ([3]; 3 mg/kg i.v., nucleus accumbens): less than half; times less potent than S-α-PVP at NET (NET [4]): 20 times; times less potent than S-α-PVP at DAT (DAT [5]; [12]): 40 times; acquisition of self-administration (rats showing clear evidence) (male Sprague-Dawley rats [6]; 0.3 mg/kg/injection i.v.): Six of the 8; times less potent than S-α-PVP (self-administration dose-effect determinations) (male Sprague-Dawley rats [6]; abstract): at least 30 times; fold less potent than racemic α-PVP (self-administration dose-effect function) (male Sprague-Dawley rats [6]; rightward shift of inverted U-shaped function): around 30 fold
CCCC(C(=O)c1ccccc1)N1CCCC1 (stereo not drawn) [R,S-α-PVP, α-pyrrolidinovalerophenone]	0.3 mg/kg	–	–	–	–	–	–	–	change in extracellular levels of 5-HT [8]: no changes
CCC[C@@H](C(=O)c1ccc2c(c1)OCO2)N1CCCC1 [S-MDPV]	–	–	–	–	–	–	–	–	times more potent than the R-isomer in substituting for cocaine [9]: about 100 times; times more potent than R-MDPV in blocking uptake at NET (NET [10]): 50–100 times; times more potent than the R-isomer in self-administration (rats): about 50 times; times more potent than R-MDPV in blocking uptake at DAT (DAT [11]): 50–100 times
CCC[C@@H](C(=O)c1ccccc1)N1CCCC1 [S-α-PVP]	0.1 mg/kg	0.29 mg/kg	0.1 mg/kg	All 10	≤ 0.003 mg/kg/inj	0.003 mg/kg/injection	decreased over the 10 days of extinction	0.3 mg/kg	times more potent than racemic on blood pressure (ED50) (male Sprague-Dawley rats [2]): approximately 2 times; times more potent than the racemate at NET (NET [4]): about 2 times; times more potent than cocaine in blocking uptake at DAT (DAT [5]; discussion): about 30 times; times more potent than the racemate at DAT (DAT [5]; [12]): about 2 times
